Results as given in ChEMBL document CHEMBL2407062, “Synthesis and anticancer activities of 5,6,7-trimethoxy-N-phenyl(ethyl)-4-aminoquinazoline derivatives” (Eur J Med Chem, 2013).
Calls of active or inactive are those of the source. No cut-off for these calls is given here.

Columns and labels:
[1] = system: PC-3; assay: Induction of apoptosis in human PC3 cells assessed as apoptotic rate at 30 uM after 72 hrs by annexin-V FITC and propidium iodide staining-based FACS flow cytometric analysis relative to control; assay type: functional
In short: (§1)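 PC3 cells (RPMI 1640 with 10% heat-inactivated FBS, 37 °C, 5% CO2) exposed to compound for 24, 48 or 72 h; 0.1% DMSO as negative control. Cells at 1 × 10⁶/mL washed twice in cold PBS, resuspended in binding buffer, stained with Annexin V-FITC and PI. Apoptosis ratio is early (Annexin+/PI−) plus late (Annexin+/PI+) apoptotic cells.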

[2] = system: PC-3; assay: Induction of apoptosis in human PC3 cells assessed as apoptotic rate at 20 uM after 72 hrs by annexin-V FITC and propidium iodide staining-based FACS flow cytometric analysis relative to control; assay type: functional; in short: as §1
[3] = system: PC-3; assay: Induction of apoptosis in human PC3 cells assessed as apoptotic rate at 30 uM after 48 hrs by annexin-V FITC and propidium iodide staining-based FACS flow cytometric analysis relative to control; assay type: functional; in short: as §1
[4] = system: PC-3; assay: Induction of apoptosis in human PC3 cells assessed as apoptotic rate at 20 uM after 48 hrs by annexin-V FITC and propidium iodide staining-based FACS flow cytometric analysis relative to control; assay type: functional; in short: as §1
[5] = system: PC-3; assay: Induction of apoptosis in human PC3 cells assessed as apoptotic rate at 30 uM after 24 hrs by annexin-V FITC and propidium iodide staining-based FACS flow cytometric analysis relative to control; assay type: functional; in short: as §1
[6] = system: PC-3; assay: Induction of apoptosis in human PC3 cells assessed as apoptotic rate at 20 uM after 24 hrs by annexin-V FITC and propidium iodide staining-based FACS flow cytometric analysis relative to control; assay type: functional; in short: as §1
[7] = system: PC-3; assay: Induction of apoptosis in human PC3 cells assessed as apoptotic rate at 10 uM after 72 hrs by annexin-V FITC and propidium iodide staining-based FACS flow cytometric analysis relative to control; assay type: functional; in short: as §1
[8] = system: PC-3; assay: Induction of apoptosis in human PC3 cells assessed as apoptotic rate at 10 uM after 48 hrs by annexin-V FITC and propidium iodide staining-based FACS flow cytometric analysis relative to control; assay type: functional; in short: as §1
[9] = system: PC-3; assay: Induction of apoptosis in human PC3 cells assessed as apoptotic rate at 10 uM after 24 hrs by annexin-V FITC and propidium iodide staining-based FACS flow cytometric analysis relative to control; assay type: functional; in short: as §1
[10] = system: PC-3; assay: Induction of apoptosis in human PC3 cells assessed as compact nucleus at 10 uM after 72 hrs by Hoechst 33258 staining-based fluorescence microscopic analysis; assay type: functional, cell-based
In short: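 PC3 cells treated 72 h, then stained with Hoechst 33258 and viewed by fluorescence microscopy. DMSO served as negative control. Live nuclei scored as uniformly light blue; apoptotic nuclei bright blue with condensed chromatin and karyopyknosis.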

[11] = system: PC-3; assay: Induction of apoptosis in human PC3 cells assessed as pycnosis at 10 uM after 48 hrs by AO/EB staining-based fluorescence microscopic analysis; assay type: functional, cell-based
In short: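 PC3 cells seeded at 5 × 10⁴ cells/mL on sterile coverslips. Medium replaced with fresh medium plus 10% FBS containing compound, treated 24–72 h. Coverslips inverted onto acridine orange/ethidium bromide stain ([…] as printed) and read by fluorescence microscopy. Live cells scored green, early apoptotic green-yellow, late apoptotic orange, necrotic orange without condensed chromatin.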

[12] = system: PC-3; assay: Induction of apoptosis in human PC3 cells assessed as apoptotic rate at 1 to 10 uM by annexin-V FITC and propidium iodide staining-based FACS flow cytometric analysis; assay type: functional, cell-based; settings: TDE = time-dependent effect
In short: (§2)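 PC3 cells exposed to 1, 5 or 10 μM for 24, 48 or 72 h. Controls were 0.1% DMSO and HCPT 10 μM. Cells at 1 × 10⁶/mL washed twice with cold PBS, resuspended in binding buffer, stained with annexin V-FITC and PI. Apoptosis ratio is the sum of early (annexin+/PI−) and late (annexin+/PI+) fractions.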

[13] = system: PC-3; assay: Induction of apoptosis in human PC3 cells assessed as apoptotic rate after 24 to 72 hrs by annexin-V FITC and propidium iodide staining-based FACS flow cytometric analysis; assay type: functional, cell-based; in short: as §2
[14] = system: PC-3; assay: Induction of apoptosis in human PC3 cells assessed as apoptotic rate at 5 uM after 72 hrs by annexin-V FITC and propidium iodide staining-based FACS flow cytometric analysis relative to control; assay type: functional; in short: as §2
[15] = system: PC-3; assay: Induction of apoptosis in human PC3 cells assessed as apoptotic rate at 1 uM after 72 hrs by annexin-V FITC and propidium iodide staining-based FACS flow cytometric analysis relative to control; assay type: functional; in short: as §2
[16] = system: PC-3; assay: Induction of apoptosis in human PC3 cells assessed as apoptotic rate at 5 uM after 48 hrs by annexin-V FITC and propidium iodide staining-based FACS flow cytometric analysis relative to control; assay type: functional; in short: as §2
[17] = system: PC-3; assay: Induction of apoptosis in human PC3 cells assessed as apoptotic rate at 1 uM after 48 hrs by annexin-V FITC and propidium iodide staining-based FACS flow cytometric analysis relative to control; assay type: functional; in short: as §2
[18] = system: PC-3; assay: Induction of apoptosis in human PC3 cells assessed as apoptotic rate at 5 uM after 24 hrs by annexin-V FITC and propidium iodide staining-based FACS flow cytometric analysis relative to control; assay type: functional; in short: as §2
[19] = system: PC-3; assay: Induction of apoptosis in human PC3 cells assessed as apoptotic rate at 1 uM after 24 hrs by annexin-V FITC and propidium iodide staining-based FACS flow cytometric analysis relative to control; assay type: functional; in short: as §2
[20] = system: PC-3; assay: Induction of apoptosis in human PC3 cells assessed as DNA fragmentation at 10 uM by agarose gel electrophoretic analysis; assay type: functional, cell-based
In short: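 PC3 cells treated at 10 μM. Apoptotic DNA fragments extracted, run on agarose gel electrophoresis, stained with Gold View.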

[21] = system: PC-3; assay: Induction of apoptosis in human PC3 cells assessed as apoptotic cells at 10 uM after 72 hrs by Hoechst 33258 staining-based fluorescence microscopic analysis; assay type: functional, cell-based
In short: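 PC3 cells treated at 1 and 10 μM for 72 h, then stained with Hoechst 33258 and viewed by fluorescence microscopy. DMSO negative control; HCPT 10 μM for 72 h positive control. Bright blue condensed nuclei were scored as apoptotic.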

[22] = system: PC-3; assay: Induction of necrosis in human PC3 cells at 10 uM after 72 hrs by AO/EB staining-based fluorescence microscopic analysis; assay type: cell-based; settings: pc-3, 72 h
In short: (§3)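 PC3 cells seeded at 5 × 10⁴ cells/mL on cover slips, then given fresh medium with 10% FBS plus compound, 10 μM for 24–72 h. HCPT 10 μM positive control. Stained with AO/EB (100 μg/mL) and examined by fluorescence microscopy. Green: live; green-yellow: early apoptotic; orange fragments: late apoptotic; orange without condensed chromatin: necrotic.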

[23] = system: PC-3; assay: Induction of apoptosis in human PC3 cells assessed as late apoptotic cells at 10 uM after 72 hrs by AO/EB staining-based fluorescence microscopic analysis; assay type: functional, cell-based; in short: as §3
[24] = system: PC-3; assay: Induction of apoptosis in human PC3 cells assessed as cell budding at 10 uM after 24 to 72 hrs by AO/EB staining-based fluorescence microscopic analysis; assay type: functional; in short: as §3
[25] = system: PC-3; assay: Induction of apoptosis in human PC3 cells assessed as membrane blebbing at 10 uM after 24 to 72 hrs by AO/EB staining-based fluorescence microscopic analysis; assay type: functional, cell-based; in short: as §3
[26] = system: PC-3; assay: Induction of apoptosis in human PC3 cells assessed as pycnosis at 10 uM after 24 to 72 hrs by AO/EB staining-based fluorescence microscopic analysis; assay type: functional, cell-based; in short: as §3
[27] = system: PC-3; assay: Induction of apoptosis in human PC3 cells at 10 uM after 24 to 72 hrs by AO/EB staining-based fluorescence microscopic analysis; assay type: functional, cell-based; in short: as §3
[28] = system: Bcap37; assay: Growth inhibition of human Bcap37 cells after 72 hrs by MTT assay; assay type: functional, cell-based; settings: Bcap37, 72 h
In short: (§4)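 Cells in RPMI 1640 with 10% heat-inactivated FBS, 37 °C, 5% CO2. Seeded at 2 × 10³ cells per well. Compounds dissolved in DMSO, diluted in medium, tested at 1–100 μM for 72 h; 0.1% DMSO control. MTT read-out, absorbance at 595 nm. Mean ± SD of triplicate experiments. IC50 taken from the dose–response curve.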

[29] = system: BGC-823; assay: Growth inhibition of human BGC823 cells after 72 hrs by MTT assay; assay type: functional, cell-based; settings: BGC-823, 72 h; in short: as §4
[30] = system: PC-3; assay: Growth inhibition of human PC3 cells after 72 hrs by MTT assay; assay type: functional, cell-based; settings: PC-3, 72 h; in short: as §4
[31] = system: Bcap37; assay: Growth inhibition of human Bcap37 cells at 10 uM after 72 hrs by MTT assay relative to control; assay type: functional; settings: Homo sapiens, Bcap37, 72 h; read-out: GI; in short: as §4
[32] = system: Bcap37; assay: Growth inhibition of human Bcap37 cells at 1 uM after 72 hrs by MTT assay relative to control; assay type: functional; settings: Homo sapiens, Bcap37, 72 h; read-out: GI; in short: as §4
[33] = system: BGC-823; assay: Growth inhibition of human BGC823 cells at 10 uM after 72 hrs by MTT assay relative to control; assay type: functional; settings: BGC-823, 72 h, read-out: GI; in short: as §4
[34] = system: BGC-823; assay: Growth inhibition of human BGC823 cells at 1 uM after 72 hrs by MTT assay relative to control; assay type: functional; settings: BGC-823, 72 h, read-out: GI; in short: as §4
[35] = system: PC-3; assay: Growth inhibition of human PC3 cells at 1 uM after 72 hrs by MTT assay relative to control; assay type: functional; settings: Homo sapiens, PC-3, 72 h; read-out: GI; in short: as §4
[36] = system: PC-3; assay: Growth inhibition of human PC3 cells at 10 uM after 72 hrs by MTT assay relative to control; assay type: functional; settings: Homo sapiens, PC-3, 72 h; read-out: GI; in short: as §4
[37] = biological target: T1, Mitogen-activated protein kinase; ERK1/ERK2 (Homo sapiens) (UniProt P27361+P28482); assay: Inhibition of EGF-induced ERK1/2 phosphorylation in human PC3 cells at 1.28 uM incubated for 60 mins prior to EGF-treatment measured after 10 mins by Western blotting analysis; assay type: cell-based; settings: PC-3
T1 sequence (P27361 whole entry, looked up): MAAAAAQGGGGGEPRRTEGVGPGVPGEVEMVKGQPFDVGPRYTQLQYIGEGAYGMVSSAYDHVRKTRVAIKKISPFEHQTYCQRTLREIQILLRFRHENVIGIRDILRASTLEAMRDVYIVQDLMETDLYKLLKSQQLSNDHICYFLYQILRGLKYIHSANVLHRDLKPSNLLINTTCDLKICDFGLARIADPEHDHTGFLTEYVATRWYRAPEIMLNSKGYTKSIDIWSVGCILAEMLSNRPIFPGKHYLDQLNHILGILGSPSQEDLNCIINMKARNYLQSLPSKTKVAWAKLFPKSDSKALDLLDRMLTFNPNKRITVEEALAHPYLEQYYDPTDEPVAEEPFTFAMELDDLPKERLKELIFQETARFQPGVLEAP
T1 sequence (P28482 whole entry, looked up): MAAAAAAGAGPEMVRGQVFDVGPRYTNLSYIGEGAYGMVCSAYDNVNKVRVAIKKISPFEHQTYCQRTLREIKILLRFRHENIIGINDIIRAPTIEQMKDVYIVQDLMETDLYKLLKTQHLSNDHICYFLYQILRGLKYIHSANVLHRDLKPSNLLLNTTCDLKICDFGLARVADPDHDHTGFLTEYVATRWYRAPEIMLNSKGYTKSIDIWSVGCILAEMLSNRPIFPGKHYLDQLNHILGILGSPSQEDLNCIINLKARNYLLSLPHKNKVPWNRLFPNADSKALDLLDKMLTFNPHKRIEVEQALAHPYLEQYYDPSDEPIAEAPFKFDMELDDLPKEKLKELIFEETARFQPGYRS
In short: (§5)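 PC3 cells grown 36–48 h in RPMI 1640 with 10% FBS at 37 °C, then serum-starved 24 h. Treated with compound for 60 min, then EGF 10 ng/mL for 10 min; quenched on ice. Cells washed with cold PBS and lysed in NP-40/SDS buffer with Na3VO4 and NaF. Run on 10% SDS-PAGE, PVDF blot probed for pERK1/2 with actin as loading control, ECL detection.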

[38] = biological target: T1, Mitogen-activated protein kinase; ERK1/ERK2 (Homo sapiens); assay: Inhibition of EGF-induced ERK1/2 phosphorylation in human PC3 cells at 10 uM incubated for 60 mins prior to EGF-treatment measured after 10 mins by Western blotting analysis; assay type: cell-based; settings: PC-3; in short: as §5

SMILES: CC[C@@]1(O)C(=O)OCc2c1cc1n(c2=O)Cc2cc3cc(O)ccc3nc2-1 [HYDROXYCAMPTOTHECIN]
- Activity [1]: 38.2%
- Activity [2]: 19.8%
- Activity [3]: 12.8%
- Activity [4]: 11.9%
- Activity [5]: 11.9%
- Activity [6]: 7.4%
- Activity [7]: 17%
- Activity [8]: 8.3%
- Activity [9]: 5.7%
- Activity [10]: Active
- Activity [11]: Active

SMILES: COc1cc2ncnc(NCCc3ccccc3F)c2c(OC)c1OC
- Activity [12]: tde
- Activity [13]: Dose-dependent effect
- Activity [7]: 31.8%
- Activity [14]: 19.8%
- Activity [15]: 11.6%
- Activity [8]: 16.4%
- Activity [16]: 11.1%
- Activity [17]: 9.5%
- Activity [9]: 10.9%
- Activity [18]: 8.2%
- Activity [19]: 5.1%
- Activity [20]: Active
- Activity [21]: Active
- Activity [22]: Non-toxic
- Activity [23]: Active
- Activity [24]: Active
- Activity [25]: Active
- Activity [26]: Active
- Activity [27]: Active
- IC50 [28]: 3.1 µM
- IC50 [29]: 3.2 µM
- IC50 [30]: 6.2 µM
- inhibition of growth at 10 µM [31]: 90.4%
- inhibition of growth at 1 µM [32]: 46.5%
- inhibition of growth at 10 µM [33]: 88.2%
- inhibition of growth at 1 µM [34]: 38.7%
- inhibition of growth at 1 µM [35]: 22.6%
- inhibition of growth at 10 µM [36]: 90.6%
- inhibition [37]: Active
- inhibition [38]: Active
